# From PMC10938134 (International Journal for Parasitology: Drugs and Drug …, 2024)
# Tests used:
# [1] = tested on: redox biosensor hGrx1-roGFP2 in bloodstream T. b. brucei; assay: Redox reporter assay for T. brucei brucei; type: cell-based, Trypanosoma brucei brucei; details: compound at its EC50 for 1 h; p < 0.001 compared to DMSO-treated parasites
# Procedure, shortened: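 Exponential-phase bloodstream parasites expressing the redox biosensor were exposed for 1 h to the test compound, with 1% v/v DMSO as vehicle and untreated cells as minimum. Diamide at 500 μM for 20 min gave maximum oxidation. Samples were then incubated for 20 min with 1 mM DTT. Flow cytometry gave % biosensor oxidation relative to these maximum and minimum conditions.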
# [2] = tested on: bloodstream stage of Trypanosoma brucei brucei; assay: Viability assay for T. brucei brucei; type: cell-based; details: 24 h
# [3] = Trypanosoma brucei, bloodstream parasites, 24 h incubation, compounds tested at 5 μM
structure (smiles),measurement,setting,value
"CC(=O)OC[C@H]1O[C@@H]([Se]Cc2ccc3ccccc3n2)[C@H](OC(C)=O)[C@@H](OC(C)=O)[C@@H]1OC(C)=O [compound 12, Quinolin-2-ylmethyl 2,3,4,6-tetra-O-acetyl-1-seleno-β-D-glucopyranoside]",significant oxidation of the redox biosensor (in words),[1],Except for the quinolino Se-glycoside 12
"N=C(N)c1ccc(N=NNc2ccc(C(=N)N)cc2)cc1 [Ber, Berenil, reference compound]",EC50,"[2]; bloodstream T. b. brucei, concentration-response curves",430 ± 70 nM
"COc1ccc2c(C[Se][C@@H]3O[C@H](CO)[C@@H](O)[C@H](O)[C@H]3O)cc(=O)oc2c1 [compound 13, 7-Methoxycoumarin-4-ylmethyl 1-seleno-β-D-glucopyranoside]",viability at 5 µM,[2]; [3],57.3 ± 0.4%
"COc1ccc2c(C[Se][C@@H]3O[C@H](CO)[C@H](O)[C@H](O)[C@H]3O)cc(=O)oc2c1 [compound 14, 7-Methoxycoumarin-4-ylmethyl 1-seleno-β-D-galactopyranoside]",viability at 5 µM,[2]; [3],≤ 50%
"OC[C@H]1O[C@@H]([Se]Cc2ccc3ccccc3n2)[C@H](O)[C@@H](O)[C@@H]1O [compound 11, Quinolin-2-ylmethyl 1-seleno-β-D-glucopyranoside]",EC50,[2]; Trypanosoma brucei,~5000 nM
same,viability at 5 µM,[2]; Trypanosoma brucei,57.5 ± 3.8%
